Among the data in ChEMBL document CHEMBL4145463, “New insights into structure-activity relationship of ipomoeassin F from its bioisosteric 5-oxa/aza analogues” (Eur J Med Chem, 2018) are IC50 and GI50 values, retold here.

Each structure is given as a SMILES string.

As usually defined, the IC50 is the concentration that gives 50% inhibition. Usually GI50 stands for the concentration that inhibits growth by half. A higher GI50 goes with lower sensitivity of the cells.

For one assay, the system named is MDA-MB-231. The assay can be described thus: Cytotoxicity against human MDA-MB-231 cells assessed as reduction in cell viability after 72 hrs by Alamar Blue assay. In kind it is functional, cell-based. The settings on record: MDA-MB-231, 72 h. The procedure, abridged:
(§1)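 Cells were seeded at 5,000 per well and preincubated 24 h at 37 °C in 5% CO2. They were then exposed for 72 h to gradient dilutions in complete DMEM/HIGH medium, made from 10 mM DMSO stocks, with DMSO below 0.5%. Fresh medium with 10% AlamarBlue was incubated 3 h and read at 580 nm (620 nm reference). Viability was taken versus DMSO-treated cells, and IC50 was fitted from viability–concentration plots; triplicate.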

The next assay relates to MCF7. The assay can be described thus: Cytotoxicity against human MCF7 cells assessed as reduction in cell viability after 72 hrs by MTT assay. The settings on record: MCF7, 72 h. In kind it is functional, cell-based.
The subject of a further assay is MCF-10A. Kind of assay: Cytotoxicity against human MCF10A cells assessed as reduction in cell viability after 72 hrs by Alamar Blue assay. In kind it is cell-based. The method, boiled down: as §1
A general note: The colour change of resazurin is a common sign of viable cells or microbes.

The test system of the next assay is U-937. The assay can be described thus: Cytotoxicity against human U937 cells after 72 hrs. In kind it is functional, cell-based. Particulars: U-937, 72 h.
A further assay has as its system MDA-MB-435. Kind of assay: Cytotoxicity against human MDA-MB-435 cells after 72 hrs. In kind it is functional, cell-based. Particulars: MDA-MB-435, 72 h.
The test system of a further assay is HT-29. Kind of assay: Cytotoxicity against human HT-29 cells after 72 hrs. Format: functional, cell-based. Particulars: HT-29, 72 h.
The nature of assay [1]: Cytotoxicity against human H522-T1 cells after 72 hrs. In kind it is functional, cell-based. Particulars: H522-T1, 72 h.
In a further assay the test system is HeLa. Kind of assay: Cytotoxicity against human HeLa cells after 72 hrs. Format: functional, cell-based.
For the next assay, the system named is L929. Kind of assay: Cytotoxicity against mouse L929 cells after 72 hrs. Format: cell-based. Particulars: L929, 72 h.
Another assay relates to A2780. Kind of assay: Cytotoxicity against human A2780 cells after 72 hrs. Particulars: A2780, 72 h. Format: functional, cell-based.
The subject of assay [2] is Panel NCI-60 (60 carcinoma cell lines). The assay can be described thus: Growth inhibition of human NCI60 cells after 48 hrs by SRB assay. Format: functional. A general note: Sulforhodamine B stains cellular protein and so reports cell mass.

For `C/C=C(\C)C(=O)O[C@@H]1[C@@H](O)[C@@H]2O[C@H]3[C@H](O[C@@H](CCCCC)CCCCOC(=O)CCC(=O)OC[C@@H](O2)[C@H]1OC(=O)/C=C/c1ccccc1)O[C@H](C)[C@H](OC(C)=O)[C@@H]3O`, the figures for the concentration for half-maximal inhibition (IC50) in the assay on MDA-MB-231 and with MCF7 were 290 nM and 710 nM, respectively.
Regarding `C/C=C(\C)C(=O)O[C@@H]1[C@@H](O)[C@@H]2O[C@H]3[C@H](O[C@@H](CCCCC)CCCCCN(C)C(=O)CCC(=O)OC[C@@H](O2)[C@H]1OC(=O)/C=C/c1ccccc1)O[C@H](C)[C@H](OC(C)=O)[C@@H]3O`, the IC50 in the assay with MDA-MB-231 was 14.4 nM; with MCF-10A, 17.5 nM; in the assay with MCF7, 69.2 nM.
`C/C=C(\C)C(=O)O[C@@H]1[C@@H](O)[C@@H]2O[C@H]3[C@H](O[C@@H](CCCCC)C/C=C/CCOC(=O)CCC(=O)OC[C@@H](O2)[C@H]1OC(=O)/C=C/c1ccccc1)O[C@H](C)[C@H](OC(C)=O)[C@@H]3O`: the results for the IC50 with MDA-MB-231 and in the assay on MCF7 were 808 nM and 3280 nM, respectively.
Turning to `C/C=C(\C)C(=O)O[C@@H]1[C@@H](O)[C@@H]2O[C@H]3[C@H](O[C@@H](CCCCC)CC=CCCCC(=O)CCC(=O)OC[C@@H](O2)[C@H]1OC(=O)/C=C/c1ccccc1)O[C@H](C)[C@H](OC(C)=O)[C@@H]3O` (mixture of isomers), the IC50 in the assay with MDA-MB-231 stood at 68.3 nM; in the assay on MCF-10A it was 27.2 nM; in the assay on MCF7, 307 nM.
Turning to `C/C=C(\C)C(=O)O[C@@H]1[C@@H](O)[C@@H]2O[C@H]3[C@H](O[C@@H](CCC)CCCCCCC(=O)CCC(=O)OC[C@@H](O2)[C@H]1OC(=O)/C=C/c1ccccc1)O[C@H](C)[C@H](O)[C@@H]3O` [IPOMOEASSIN B], the IC50 turned out to be 134 nM in the assay on U-937; 2700 nM with MDA-MB-435; 396 nM in the assay with HT-29; 1070 nM in assay [1]; 2500 nM in the assay on HeLa.
With `C/C=C(\C)C(=O)O[C@@H]1[C@@H](O)[C@@H]2O[C@H]3[C@H](O[C@@H](CCC)CCCCC[C@H](OC(C)=O)C(=O)CCC(=O)OC[C@@H](O2)[C@H]1OC(=O)/C=C/c1ccccc1)O[C@H](C)[C@H](OC(C)=O)[C@@H]3O` [IPOMOEASSIN D], the IC50 with U-937 is 7.9 nM; in the assay on MDA-MB-435, 19.9 nM; in the assay with HT-29, 11.8 nM; in the assay with L929, 135 nM; in assay [1], 23.2 nM; in the assay with HeLa, 32 nM.
Consider `C/C=C(\C)C(=O)O[C@@H]1[C@@H](O)[C@@H]2O[C@H]3[C@H](O[C@@H](CCCCC)CCCCCOC(=O)CCC(=O)OC[C@@H](O2)[C@H]1OC(=O)/C=C/c1ccccc1)O[C@H](C)[C@H](OC(C)=O)[C@@H]3O`, for which the IC50 was determined as 31.5 nM in the assay with MDA-MB-231, 26.9 nM with MCF-10A and 81.2 nM in the assay with MCF7.
`C/C=C(\C)C(=O)O[C@@H]1[C@@H](O)[C@@H]2O[C@H]3[C@H](O[C@@H](CCC)CCCCCCC(=O)CCC(=O)OC[C@@H](O2)[C@H]1OC(=O)/C=C/c1ccccc1)O[C@H](C)[C@H](OC(C)=O)[C@@H]3O` [IPOMOEASSIN A]: the IC50 in the assay with U-937 came out at 20.2 nM; in the assay with MDA-MB-435, 42.6 nM; in the assay on HT-29, 46.1 nM; in the assay on L929, 77.8 nM; in assay [1] it was 109 nM; in the assay on HeLa, 64 nM.
With `C/C=C(\C)C(=O)O[C@@H]1[C@@H](O)[C@@H]2O[C@H]3[C@H](O[C@@H](CCC)CCCCC[C@H](OC(C)=O)C(=O)CCC(=O)OC[C@@H](O2)[C@H]1OC(=O)/C=C/c1ccccc1)O[C@H](C)[C@H](O)[C@@H]3O` [IPOMOEASSIN E], the IC50 in the assay with U-937 was 163 nM; in the assay on MDA-MB-435 it was 1630 nM; with HT-29 it was 393 nM; with L929, greater than 1000 nM; in [1] it was 967 nM; with HeLa, 4300 nM.
In the case of `C/C=C(\C)C(=O)O[C@@H]1[C@@H](O)[C@H](O[C@H]2[C@H](O[C@@H](CCCCC)CCCCC/N=C3/CCC(=O)O3)O[C@H](C)[C@H](OC(C)=O)[C@@H]2O)O[C@H](COC(=O)/C=C/c2ccccc2)[C@H]1O`, the half-inhibitory concentration (IC50) with MDA-MB-231 and in the assay on MCF7 was greater than 25000 nM in each case.
For the molecule `C/C=C(\C)C(=O)O[C@@H]1[C@@H](O)[C@@H]2O[C@H]3[C@H](O[C@@H](CCCCC)CCCCCNC(=O)CCC(=O)OC[C@@H](O2)[C@H]1OC(=O)/C=C/c1ccccc1)O[C@H](C)[C@H](OC(C)=O)[C@@H]3O`, the figures for the IC50 in the assay with MDA-MB-231, in the assay with MCF-10A and in the assay with MCF7 were 48.7 nM, 75.2 nM and 351 nM, respectively.
On to `C/C=C(\C)C(=O)O[C@@H]1[C@@H](O)[C@@H]2O[C@H]3[C@H](O[C@@H](CCCCC)C/C=C\CCOC(=O)CCC(=O)OC[C@@H](O2)[C@H]1OC(=O)/C=C/c1ccccc1)O[C@H](C)[C@H](OC(C)=O)[C@@H]3O`, for which the IC50 in the assay on MDA-MB-231 was 260 nM; in the assay with MCF7, 816 nM.
In the case of `C/C=C(\C)C(=O)O[C@@H]1[C@@H](O)[C@@H]2O[C@H]3[C@H](O[C@@H](CCCCC)CCCCCCC(=O)CCC(=O)OC[C@@H](O2)[C@H]1OC(=O)/C=C/c1ccccc1)O[C@H](C)[C@H](OC(C)=O)[C@@H]3O`, the IC50 in the assay with U-937 stood at 2.6 nM; with MCF-10A it was 5.1 nM; in the assay on MDA-MB-435, 9.4 nM; in the assay on HT-29 it was 4.2 nM; in the assay on L929 it was 7.4 nM; in assay [1], 12.9 nM. Further, in the assay with A2780, it took 36 nM to reach half-maximal inhibition (IC50). In addition, in assay [2], the GI50 was determined as 30 nM.
As for `C/C=C(\C)C(=O)O[C@@H]1[C@@H](O)[C@@H]2O[C@H]3[C@H](O[C@@H](CCC)CCCCC[C@H](O)C(=O)CCC(=O)OC[C@@H](O2)[C@H]1OC(=O)/C=C/c1ccccc1)O[C@H](C)[C@H](OC(C)=O)[C@@H]3O` [IPOMOEASSIN C], the results for the IC50 with L929 and in the assay on HeLa were greater than 1000 nM and 1500 nM, respectively.
